Assay [1] relates to HEp-2. Briefly: Antiproliferative effect against Hep2 cell lines at a concentration of 1 uM. Format: functional, Homo sapiens.
For assay [2], the system named is HeLa. Briefly: Antiproliferative effect against HeLa cell lines at a concentration of 1 uM. In kind it is functional, Homo sapiens.
The test system of assay [3] is Nucleic Acid. Briefly: Concentration to give comigration of ccc PM-2 DNA with nicked PM-2 DNA under electrophoresis was evaluated. Particulars: unidentified phage. Format: nucleic-acid assay. In outline: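 Agarose tube gels (1%, pH 7.4 Tris-Cl/EDTA/NaCl/acetate buffer) contained drug at final 0.00–1.00 µg/mL. PM-2 ccc-DNA was loaded with drug at a 5:1 DNA phosphate:drug ratio and run at 45 V, 20–25 °C, for 3–4 h. Gels were stained with ethidium. The critical concentration is where ccc-DNA comigrates with nicked PM-2 DNA.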

The test system of assay [4] is Mus musculus. In words: In vivo antileukemic activity against P-388 cells in mice and the treated /control value was determined at schedule Q01Dx01 at a dose of 2 mg/kg. Format: functional. In outline: (§1)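 Mice bearing P-388 leukaemia received the hydrochloride salts as a single dose on day 3 after inoculation (Q01D×01). Activity is expressed as treated/control (T/C).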

Assay [5] deals with Mus musculus. In words: In vivo antileukemic activity against P-388 cells in mice and the treated /control value was determined at schedule Q01Dx01 at a dose of 16 mg/kg. Format: functional. In outline:
as §1

Assay [6] deals with Mus musculus. Briefly: In vivo antileukemic activity against P-388 cells in mice and the treated /control value was determined at schedule Q01Dx01 at a dose of 64 mg/kg. In kind it is functional. In outline:
as §1

Assay [7] deals with Mus musculus. Briefly: In vivo antileukemic activity against P-388 cells in mice and the treated /control value was determined at schedule Q01Dx01 at a dose of 8 mg/kg. In kind it is functional. In outline:
as §1

Assay [8] concerns Mus musculus. Briefly: In vivo antileukemic activity against P-388 cells in mice and the treated /control value was determined at schedule Q01Dx01 at a dose of 128 mg/kg. In kind it is functional. The method, boiled down:
as §1

Assay [9] relates to Mus musculus. Briefly: In vivo antileukemic activity against P-388 cells in mice and the treated /control value was determined at schedule Q01Dx01 at a dose of 1 mg/kg. Format: functional. The method, boiled down:
as §1

The subject of assay [10] is Mus musculus. In words: In vivo antileukemic activity against P-388 cells in mice and the treated /control value was determined at schedule Q01Dx01 at a dose of 32 mg/kg. In kind it is functional. In outline: as §1
Assay [11] has as its system Mus musculus. Briefly: In vivo antileukemic activity against P-388 cells in mice and the treated /control value was determined at schedule Q01Dx01 at a dose of 4 mg/kg. Format: functional. The method, boiled down:
as §1

Assay [12] deals with Nucleic Acid. Briefly: Compound was evaluated for DNA binding affinity. Format: nucleic-acid assay. Particulars: Bos taurus. The method, boiled down: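 Drug solution (5 × 10^-5 M, 3 mL; three samples) was titrated with sequential aliquots of 2.5 × 10^-3 M DNA. Absorbance was read at the unbound-drug λmax after equilibration, against a buffer blank. Free and bound drug were derived from the fractional decrease in extinction. Affinity K and site number n were taken from a Scatchard plot.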

Assay [13] has as its system HEp-2. Briefly: Antiproliferative effect against Hep2 cell lines at a concentration of 10.0 uM. Format: functional, Homo sapiens.
Assay [14] deals with HeLa. In words: Antiproliferative effect against HeLa cell lines at a concentration of 10.0 uM. Format: functional, Homo sapiens.
Assay [15] has as its system Mus musculus. Briefly: In vivo antileukemic activity against P-388 cells in mice and the treated /control value was determined at schedule Q04Dx03 at a dose of 16 mg/kg.
For assay [16], the system named is Mus musculus. In words: In vivo antileukemic activity against P-388 cells in mice and the treated /control value was determined at schedule Q04Dx03 at a dose of 4 mg/kg.
In assay [17] the test system is Mus musculus. Briefly: In vivo antileukemic activity against P-388 cells in mice and the treated /control value was determined at schedule Q04Dx03 at a dose of 8 mg/kg.

With `COc1cccc2c1C(=O)c1c(O)c3c(c(O)c1C2=O)C[C@@](O)(C(=O)CO)C[C@@H]3O[C@H]1C[C@H](N)[C@H](O)[C@H](C)O1` [DOXORUBICIN], the “No. of untreated cells” value in the assay with HEp-2 [1] came to 56%; in the assay on HeLa [2], 52%.
Regarding `CCN(CC)CCNc1ccc(NCCN(CC)CC)c2c1C(=O)c1ccccc1C2=O`, in the assay on Nucleic Acid [3], the Critical concentration worked out at 0.16 µg/mL. The T/C in the assay on Mus musculus [4] was found to be 95; in the assay with Mus musculus [5], 112; in the assay with Mus musculus [6] it was 97; with Mus musculus [7], 107; in the assay with Mus musculus [8], 111; in the assay on Mus musculus [9], 117. Besides, the T/C in the assay on Mus musculus [10] amounted to 103; with Mus musculus [11] it was 100. In addition, the entries for the “No. of untreated cells” value in the assay with HEp-2 [1] and in the assay on HeLa [2] were 88% and 98%, respectively. The molecule further gave an Affinity constant in the assay on Nucleic Acid [12] of 3.17e+06 M⁻¹.
For the molecule `CCN(CC)CCNc1cccc2c1C(=O)c1cccc(NCCN(CC)CC)c1C2=O`, the Critical concentration with Nucleic Acid [3] worked out at 0.16 µg/mL. Also, the T/C with Mus musculus [4] is reported as 98; in the assay with Mus musculus [5], 105; in the assay with Mus musculus [6] it was 105; in the assay with Mus musculus [7], 98; in the assay with Mus musculus [8], 92; in the assay on Mus musculus [9], 102. The T/C with Mus musculus [10] is recorded as 100; with Mus musculus [11] it was 107. Besides, the figures for the “No. of untreated cells” value in the assay with HEp-2 [1] and in the assay with HeLa [2] were 64% and 75%, respectively. In the assay with Nucleic Acid [12], this molecule returned an Affinity constant of 3.97e+06 M⁻¹.
`CCN(CC)CCNc1cccc2c1C(=O)c1ccccc1C2=O` came in with a Critical concentration in the assay with Nucleic Acid [3] of 0.8 µg/mL. The T/C was 98 with Mus musculus [4]; 95 in the assay with Mus musculus [5]; 100 in the assay with Mus musculus [7]; 105 in the assay on Mus musculus [9]; 100 in the assay on Mus musculus [11]. Moreover, the “No. of untreated cells” value is 92% in the assay on HEp-2 [13] and 96% in the assay with HeLa [14]. For the same molecule, the Affinity constant in the assay with Nucleic Acid [12] was determined as 1.48e+06 M⁻¹.
The molecule `CCN(CC)CCNc1cccc2c1C(=O)c1c(NCCN(CC)CC)cccc1C2=O` showed a Critical concentration with Nucleic Acid [3] of 0.4 µg/mL. For the same molecule, the T/C with Mus musculus [4] is recorded as 104; in the assay on Mus musculus [7], 107; with Mus musculus [15], 102; with Mus musculus [11], 105; with Mus musculus [16], 91; with Mus musculus [17] it was 98. Further, the “No. of untreated cells” value is recorded as 84% in the assay with HEp-2 [13] and 64% with HeLa [14]. Further, in the assay with Nucleic Acid [12], the Affinity constant stood at 1.71e+06 M⁻¹.
